Compounds with a hit are over-represented: about 1.4% of the library has one in this group of screens.
p47phox inh = inhibitors of human p47phox binding. P14598. inhibition, % at 24.7 µM. p47phox/p22phox peptide binding, fluorescence polarization, 2 h. 220,000 compounds, 0.53% hits;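 active = inhibition above about 30%, limit read from the data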;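 also: 0% = p47phox with labelled peptide and 100% = labelled peptide alone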
Diaphorase act = counter-screen for diaphorase-based assays: diaphorase activators and chemical reducers; activation factor at 20 µM; AID 1229; 190,000 compounds, 0.005% hits; Diaphorase/resazurin coupled assay, resorufin fluorescence, 16 min; active compounds read high; 1 = vehicle wells, 0 = NADH-free wells;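 active = diaphorase activity raised at least twofold by the compound at 20 µM; inactive = activation factor below 2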
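Material: purified diaphorase enzyme from Clostridium kluyveri; Also added: 0.114 mM NADH and 0.1 mM resazurin, final amounts; Doses: single compound dose of 20 µM, 1% DMSO final; Times: 16 min enzyme reaction, ambient temperature; Detection: resorufin fluorescence, excitation 544 nm, emission 590 nm; Measure: increased resorufin signal from activators or reducing compounds.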
PMI activator = phosphomannose isomerase (human) activation; purified human PMI, coupled resazurin fluorescence, 20 min; active compounds read high; 1 = vehicle control, 0 substrate-free wells; activation factor at 20 µM; 190,000 compounds, 0.005% hits;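 active = activation factor of 2 or more at 20 µM, relative to plate controls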
Target sequence (P34949 whole entry, looked up): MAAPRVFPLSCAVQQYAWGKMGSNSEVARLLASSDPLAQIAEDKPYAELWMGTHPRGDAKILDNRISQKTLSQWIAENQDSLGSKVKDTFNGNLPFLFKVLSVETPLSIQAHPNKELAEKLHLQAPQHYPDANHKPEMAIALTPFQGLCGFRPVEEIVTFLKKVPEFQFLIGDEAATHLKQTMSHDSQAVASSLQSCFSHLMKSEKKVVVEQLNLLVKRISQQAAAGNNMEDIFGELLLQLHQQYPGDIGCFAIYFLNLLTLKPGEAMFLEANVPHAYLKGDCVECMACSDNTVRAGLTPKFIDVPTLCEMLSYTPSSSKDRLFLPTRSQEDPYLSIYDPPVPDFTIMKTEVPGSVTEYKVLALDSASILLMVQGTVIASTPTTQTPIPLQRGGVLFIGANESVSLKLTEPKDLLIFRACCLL
GSH fluor = compound fluoresces at 488/530 nm on GSH beads. 190,000 compounds, 0.25% hits. AID 1776. GSH beads flow cytometry, compound fluorescence 488/530 nm; active compounds read high. fluorescence (KMESF) at 10 µM; in the data active = fluorescence above about 89;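 also: glutathione beads carrying GST-tagged Bcl family fusion proteins plus one bare bead set; values are compound well signal with DMSO vehicle wells as background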
PMI act hi M6P = increases human PMI activity with near-saturating mannose 6-phosphate; 190,000 compounds, 0.34% hits; AID 1216; P34949; coupled PMI enzyme assay, resazurin fluorescence, 20 min; active compounds read high; 1 = untreated enzyme, 0 = substrate-free blank; activation factor at 20 µM;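 active = activation factor of 2 or more at 20 µM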
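Test system: Human PMI in coupled enzyme assay | Input: 15 ng/mL PMI | Medium: HEPES-buffered pH 7.4 with magnesium and detergent | Compound: One concentration, 20 µM, in 1% DMSO | Incubation: Enzyme reaction with compound 20 min at room temperature | Detection: Diaphorase-driven resazurin-to-resorufin fluorescence, excitation 544, emission 590 nm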
Avidin bead fluor = avidin bead compound fluorescence profile | Avidin beads, compound fluorescence 488/530 nm, flow cytometry; active compounds read high | fluorescence (KMESF) at 10 µM | 220,000 compounds, 0.38% hits; in the data active = fluorescence above about 47
* marks the source's active call; other numbers are inactive results; · = no result given; + = active, no number; ! = repeats disagree.

SMILES	p47phox inh	Diaphorase act	PMI activator	GSH fluor	PMI act hi M6P	Avidin bead fluor
CCOc1ccc(NC(=O)c2ccc(NC(=O)c3cn4c5c(c(N6CCN(C)CC6)c(F)cc5c3=O)OCC4C)cc2)cc1 (centres undefined)	82*	1.6	0.9	37	1	2
COc1cc(C)c(C)cc1S(=O)(=O)N1CCN(Cc2ccc3c(c2)OCO3)CC1	-3	0.8	0.8	35	0.8	14
CCCCN1CN(S(=O)(=O)c2cccs2)c2nc3ccccc3nc21	2	1	1.6	22	2.2*	18
CC(=O)N(Cc1cc2ccc(C)c(C)c2n2nnnc12)C1CCCC1	·	0.8	0.9	·	1	·
COc1ccc(NS(=O)(=O)c2cccc(C(=O)N/N=C/c3ccc4c(c3)OCCO4)c2)cc1	31*	0.9	0.9	7	0.9	8
Cc1ccc(S(=O)(=O)N/N=C2\C(=O)C3(C)CCC2C3(C)C)cc1 (centres undefined)	-4	0.9	1.8	11	2.1*	22
CN1C(=O)C2(C(C#N)=C(N)Oc3n[nH]c(-c4ccc(Cl)cc4)c32)c2ccccc21 (centres undefined)	-5	0.8	0.8	25	0.8	10
O=C(CSCC(=O)NC1CC1)Nc1ccccc1	-3	0.9	0.9	76	1	5
Cc1ccc(C(NC(=O)N2CCCC2)C(Cl)Cl)cc1F (centres undefined)	-9	1	1.7	16	2*	9
Cc1cccc(-n2cc(-c3ccccc3)c3c(NN4CCOCC4)ncnc32)c1	-5	0.8	0.9	10	1	7
Cc1cc(NC(=O)C(=O)c2cn(C)c3ccccc23)no1	-6	0.9	0.9	14	0.9	62*
Cc1ccc(S(=O)(=O)Nc2ccc(O)c(Sc3ncn[nH]3)c2)cc1	-10	0.8	0.8	11	0.7	21
c1ccc(-c2onc3c2CCCC3)cc1	-21	1.1	1	242*	1.1	8
Cc1ccc([N+](=O)[O-])cc1-c1ccc(/C=N/NC(=O)c2cc3c(ccc4ccccc43)o2)o1	-38	0.8	0.9	38	0.9	9
C(=N\Nc1nc(Nc2ccccc2)nc(N2CCCCC2)n1)/c1ccco1	135*	0.7	0.8	25	0.8	12
Cc1nc2ccccc2n2c(O)c(CC(=O)O)cc12	35*	0.9	1	25	1.1	9
O=C(COC(=O)c1cccc(C(=O)OCC(=O)NCc2ccc(F)cc2)n1)NCc1ccc(F)cc1	-2	0.9	1.1	10	1	6
COc1ccc(-c2cc(C#N)nc(N3CCN(C)CC3)n2)cc1	-19	1.1	1	24	1	5
COC(=O)CSc1nnnn1-c1ccccc1	0	1	1	4	1	7
Cn1ncc(N=Cc2ccccc2O)c1C(=O)N1CCOCC1	+	1	1.1	29	1.1	10
CNc1sc(C(=O)c2ccccc2F)c(N)c1-c1nc2ccccc2s1	-7	0.8	1.6	34	2*	5
CC(=O)C1=C(C)N(Cc2ccccc2)C(=O)N[C@@H]1c1cccc(C(F)(F)F)c1	-4	0.9	1.2	19	1.1	9
Cc1cccc(NS(=O)(=O)c2cc(NC(=O)CC(=O)c3ccc([N+](=O)[O-])cc3)ccc2C)c1	35*	1	1	15	1.1	10
COc1ccc(-c2nnc(SCc3ccccc3)n2N)cc1	-2	1	1.1	70	1	8
CCOC(=O)N1CCN(c2cc(NCCO)c([N+](=O)[O-])c3nonc23)CC1	-1	0.5	0.4	21	0.4	103*
SMILES	p47phox inh	Diaphorase act	PMI activator	GSH fluor	PMI act hi M6P	Avidin bead fluor
O=C(c1cc2c(ccc3ccccc32)o1)N1CCN(c2ncc(C(F)(F)F)cc2Cl)CC1	-10	0.8	1	277*	1	8
CCOC(=O)c1oc2cccc(OCC(O)CNC(C)C)c2c1C (centres undefined)	·	1	0.9	31	1.1	127*
CCCCOC(=O)CCc1c(C)[nH]c(=O)c(C#N)c1C	-2	0.9	1	23	1	25
O=C1NC2(CCCCC2)NN1c1ccccc1	9	0.8	0.9	45	1	14
COc1ccc2[nH]c(=O)c(CN(C(=O)C3CCCO3)c3ccc(C)cc3)cc2c1 (centres undefined)	-1	0.8	0.9	9	0.5	8
CCn1c(C)nc2cc(C(=O)NNC(=O)Nc3cccc(Cl)c3)ccc21	-19	0.9	1	8	1	8
CCC(C(=O)N1CCN(c2ccccn2)CC1)n1nc(C)n2c(cc3occc32)c1=O (centres undefined)	-13	0.8	0.9	27	1	39
CCO[C@H]1OC(C(=O)N2CCN(C)CC2)=C[C@@H](C(C)(C)C)[C@@H]1CCCO	-10	1	0.9	19	1	6
C/C(=N\Nc1cccc(C(=O)O)c1)c1ccc(Cl)s1	·	0.9	1.8	15	2.6*	5
Cc1ccccc1N/N=C1\CCCNC1=O	-4	0.9	1	11	1	35
COc1ccc(CCN2C(=O)NC(NC(=O)CCc3ccccc3)(C(F)(F)F)C2=O)cc1OC (centres undefined)	-18	0.9	0.9	9	1	11
CCN1CCN(CC(=O)c2cc(Cl)ccc2Cl)CC1	-7	0.9	1.6	15	2*	10
CCOc1ccccc1NC(=O)N1C2CCCC1CC(NC(=O)C1CC1)C2 (centres undefined)	-16	0.9	1	96*	1.1	8
Clc1ccc(-c2cn3cccnc3n2)cc1Cl	-50	0.9	1.5	15	2*	10
COc1ccc(CNC(=O)C2CSC(c3ccc(OC)cc3)N2C(C)=O)cc1 (centres undefined)	3	0.9	0.9	28	1	123*
O=C(Cn1nc(-c2cccc([N+](=O)[O-])c2)c2ccccc2c1=O)Nc1cccnc1	-17	1	1.2	10	1.1	11
Nc1nc(Nc2ccccc2)nc(NCc2ccco2)c1[N+](=O)[O-]	-12	0.8	0.9	6	0.9	3
CCC(C)C(NC(=O)c1ccccc1NC(=O)c1ccc(OC)cc1)C(=O)NCc1ccco1 (centres undefined)	50*	1	1	17	1	6
O=C(CSc1cccc(C(F)(F)F)c1)N1CCN(S(=O)(=O)c2ccccc2)CC1	-13	0.9	1	265*	1.1	8
O=C(c1ccc2snnc2c1)N1CCSCC1	-12	0.9	1.8	28	2.6*	32
COc1ccc([N+](=O)[O-])cc1N(CC(=O)NCCSc1ccccc1)S(C)(=O)=O	1	0.9	0.9	24	1	10
Cc1ccccc1OCc1nnc(SCC(=O)NCc2ccco2)n1C	+	1	1	19	1.1	9
Cc1cccc(-n2[nH]c3c4c(ccc3c2=O)C(=O)c2ccccc2C4=O)c1	50*	1	1	11	0.7	15

Assay outcomes (PubChem)
